According to ChEMBL document CHEMBL4342514, “Azole Based Acetohydrazide Derivatives of Cinnamaldehyde Target and Kill Candida albicans by Causing Cellular Apoptosis” (ACS Med Chem Lett, 2020):
In brackets after ≈: the same amount, converted by molar mass.

Columns and labels:
[1] = tested on: Candida albicans; experiment: Fungicidal activity against fluconazole-susceptible Candida albicans assessed as growth inhibition by sub-culturing on Agar plate and incubated for 24 to 48 hrs; format: functional
Procedure, shortened: (§1)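 C. albicans clinical isolates were tested: 8 fluconazole-susceptible and 3 fluconazole-resistant. Isolates were called resistant at a fluconazole MIC ≥8 μg/mL, per CLSI 2012 interpretive guidelines. Compounds were diluted to test concentrations in 1% DMSO, which served as the negative control. Fluconazole was the positive control. Values are means per group.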

[2] = tested on: Candida albicans; experiment: Antifungal activity against fluconazole-susceptible Candida albicans assessed as growth inhibition measured after 24 hrs by CLSI protocol based broth microdilution method; format: functional; procedure, shortened: as §1
[3] = tested on: Candida albicans; experiment: Fungicidal activity against fluconazole-resistant Candida albicans assessed as growth inhibition by sub-culturing on Agar plate and incubated for 24 to 48 hrs; format: functional; procedure, shortened: as §1
[4] = tested on: Candida albicans; experiment: Antifungal activity against Candida albicans SC5314 assessed as effect on fungal cell viability by measuring dead cells at MIC measured after 3 hrs by Muse cell analyzer (reference value: 1.4 %); format: functional
Procedure, shortened: (§2)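 Candida albicans SC5314 cells at a density of 1 × 107 were exposed to each compound at its MIC. Live and dead cells were counted with the Muse Count & Viability kit. Untreated cells were the negative control and heat-killed cells the positive control. A cell size index was run in the same assay to separate cells from debris and non-nucleated cells.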

[5] = tested on: Candida albicans; experiment: Induction of apoptosis in Candida albicans SC5314 protoplasts assessed as necrotic cells at 1/2 MIC measured after 3 hrs by Annexin V-FITC/propidium iodide staining based flow cytometry (reference value: 0.15 +/- 0.03 %); format: functional
[6] = tested on: Candida albicans; experiment: Induction of apoptosis in Candida albicans SC5314 protoplasts assessed as late apoptotic cells at 1/2 MIC measured after 3 hrs by Annexin V-FITC/propidium iodide staining based flow cytometry (reference value: 0.06 +/- 0.01 %); format: functional
[7] = tested on: Candida albicans; experiment: Antifungal activity against Candida albicans SC5314 assessed as effect on fungal cell viability by measuring live cells at MIC measured after 3 hrs by Muse cell analyzer (reference value: 98.6 %); format: functional
[8] = tested on: Candida albicans; experiment: Induction of apoptosis in Candida albicans SC5314 protoplasts assessed as viable cells at 1/2 MIC measured after 3 hrs by Annexin V-FITC/propidium iodide staining based flow cytometry (reference value: 96.3 %); format: functional
[9] = tested on: Candida albicans; experiment: Induction of apoptosis in Candida albicans SC5314 protoplasts assessed as early apoptotic cells at 1/2 MIC measured after 3 hrs by Annexin V-FITC/propidium iodide staining based flow cytometry (reference value: 3.47 +/- 0.26 %); format: functional
[10] = Hemolytic activity against horse erythrocytes at 4 to 125 ug/ml measured after 3 hrs by spectrophometric analysis; format: ADME, cell-based, Equus caballus, Erythrocyte; conditions: read-out: Activity
Procedure, shortened: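 Horse red blood cells exposed to compound. Hemolysis read as absorbance at 450 nm and expressed as % lysis relative to 1% Triton X-100, taken as 100% hemolysis.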

[11] = tested on: Candida albicans; experiment: Antifungal activity against fluconazole-resistant Candida albicans assessed as growth inhibition measured after 24 hrs by CLSI protocol based broth microdilution method; format: functional; procedure, shortened: as §1
[12] = tested on: Candida albicans; experiment: Induction of DNA damage in Candida albicans SC5314 assessed as apoptotic cells at 1/2 MIC measured after 3 hrs by TUNEL based confocal microscopy relative to control; format: functional
Procedure, shortened: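 SC5314 cells exposed to 1/2 MIC of compound, then TUNEL-labelled with fluorescent dUTP (Ex/Em 488/515 nm) and counterstained with Hoechst 33342 (Ex/Em 350/460 nm). Imaged by confocal laser scanning microscopy and scored as % TUNEL-positive nuclei against untreated control.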

[13] = tested on: Candida albicans; experiment: Antifungal activity against Candida albicans SC5314 assessed as effect on fungal cell death at MIC measured after 3 hrs by Muse cell analyzer relative to control; format: functional; procedure, shortened: as §2
[14] = tested on: Candida albicans; experiment: Induction of DNA damage in Candida albicans SC5314 assessed as increase in TUNEL positive nuclei at 0.125 ug/ml measured after 3 hrs by TUNEL based confocal microscopy relative to control; format: functional
Procedure, shortened: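 SC5314 cells treated with 0.125 μg/mL amphotericin B, then TUNEL-labelled with fluorescent dUTP and counterstained with Hoechst 33342. Confocal microscopy scored TUNEL-positive (green) nuclei relative to untreated cells.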

Question: For C(=C\c1nn[nH]n1)/c1ccccc1, which MFC [1] is on record?
Answer: > 125 µg/mL

Question: And the MIC [2]?
Answer: > 125 µg/mL

Question: For CCOC(=O)Cn1nnc(/C=C/c2ccccc2)n1, which MFC [1] is on record?
Answer: > 125 µg/mL

Question: What about the MIC [2] of the same compound?
Answer: > 125 µg/mL

Question: What does the source list for COc1ccc(/C=N/NC(=O)Cn2nnc(/C=C/c3ccccc3)n2)cc1OC?
Answer: MFC [3]: 8 µg/mL (≈ 20.4 µM); Activity [4]: 55.2%; Activity [5]: 4.55%; Activity [6]: 24.93%; MFC [1]: 8 µg/mL (≈ 20.4 µM); Activity [7]: 44.8%; Activity [8]: 61.4%; Activity [9]: 9.69%; hemolysis at 3 h [10]: 10 to 40%; MIC [11]: 4 µg/mL (≈ 10.2 µM); MIC [2]: 2 µg/mL (≈ 5.1 µM); Activity [12]: 25 - 55%

Question: Which MFC [3] does the source give for CCOc1ccc(/C=N/NC(=O)Cn2nnc(/C=C/c3ccccc3)n2)cc1 here?
Answer: 8 µg/mL (≈ 21.3 µM)

Question: And the Activity [4]?
Answer: 53.6%

Question: What about the Activity [5] of the same compound?
Answer: 2.44%

Question: What about the Activity [6] of the same compound?
Answer: 27.92%

Question: What about the MFC [1] of the same compound?
Answer: 8 µg/mL (≈ 21.3 µM)

Question: And the Activity [7]?
Answer: 46.4%

Question: And the Activity [8]?
Answer: 59.9%

Question: And the Activity [9]?
Answer: 10.49%

Question: What about the hemolysis at 3 h [10] of the same compound?
Answer: 10 to 40%

Question: And the MIC [11]?
Answer: 8 µg/mL (≈ 21.3 µM)

Question: What about the MIC [2] of the same compound?
Answer: 4 µg/mL (≈ 10.6 µM)

Question: And the Activity [12]?
Answer: 25 - 55%

Question: With O=C(Cn1nnc(/C=C/c2ccccc2)n1)N/N=C/c1cccc([N+](=O)[O-])c1 as the compound, how does the MFC [3] read?
Answer: 1 µg/mL (≈ 2.65 µM)

Question: What about the Activity [4] of the same compound?
Answer: 70.4%

Question: What about the Activity [5] of the same compound?
Answer: 11.7%

Question: What about the Activity [6] of the same compound?
Answer: 44.65%

Question: What about the MFC [1] of the same compound?
Answer: 1 µg/mL (≈ 2.65 µM)

Question: What about the Activity [7] of the same compound?
Answer: 29.6%

Question: And the Activity [8]?
Answer: 35.3%

Question: And the Activity [9]?
Answer: 8.23%

Question: And the hemolysis at 3 h [10]?
Answer: 10 to 40%

Question: And the MIC [11]?
Answer: 0.5 µg/mL (≈ 1.32 µM)

Question: And the MIC [2]?
Answer: 0.25 µg/mL (≈ 0.662 µM)

Question: What about the Activity [12] of the same compound?
Answer: 25 - 55%

Question: With O=C(Cn1nnc(/C=C/c2ccccc2)n1)N/N=C/c1ccccc1 as the compound, how does the MFC [1] read?
Answer: > 125 µg/mL

Question: And the MIC [11]?
Answer: 125 µg/mL (≈ 376 µM)

Question: What about the MIC [2] of the same compound?
Answer: 125 µg/mL (≈ 376 µM)

Question: Which results are given for O=C(Cn1nnc(/C=C/c2ccccc2)n1)N/N=C/c1ccc([N+](=O)[O-])cc1?
Answer: MFC [3]: 1 µg/mL (≈ 2.65 µM); Activity [4]: 77.2%; Activity [5]: 9.8%; Activity [6]: 48.3%; MFC [1]: 1 µg/mL (≈ 2.65 µM); Activity [13]: >75%; Activity [7]: 22.8%; Activity [8]: 33.8%; Activity [9]: 8.21%; hemolysis at 3 h [10]: 10 to 40%; MIC [11]: 0.5 µg/mL (≈ 1.32 µM); MIC [2]: 0.125 µg/mL (≈ 0.331 µM); Activity [12]: 25 - 55%

Question: Which MFC [3] does the source give for Cc1ccc(/C=N/NC(=O)Cn2nnc(/C=C/c3ccccc3)n2)cc1 here?
Answer: 16 µg/mL (≈ 46.2 µM)

Question: What about the Activity [4] of the same compound?
Answer: 44.2%

Question: What about the Activity [5] of the same compound?
Answer: 3.7%

Question: And the Activity [6]?
Answer: 15.6%

Question: What about the MFC [1] of the same compound?
Answer: 16 µg/mL (≈ 46.2 µM)

Question: And the Activity [7]?
Answer: 55.8%

Question: What about the Activity [8] of the same compound?
Answer: 71.3%

Question: And the Activity [9]?
Answer: 10.18%

Question: What about the hemolysis at 3 h [10] of the same compound?
Answer: 10 to 40%

Question: What about the MIC [11] of the same compound?
Answer: 16 µg/mL (≈ 46.2 µM)

Question: What about the MIC [2] of the same compound?
Answer: 16 µg/mL (≈ 46.2 µM)

Question: And the Activity [12]?
Answer: 25 - 55%

Question: Which MFC [1] does the source give for O=C(Cn1nnc(/C=C/c2ccccc2)n1)N/N=C/c1ccccc1Cl here?
Answer: > 125 µg/mL

Question: What about the MIC [11] of the same compound?
Answer: 125 µg/mL (≈ 341 µM)

Question: And the MIC [2]?
Answer: 64 µg/mL (≈ 174 µM)

Question: Which MFC [1] does the source give for NNC(=O)Cn1nnc(/C=C/c2ccccc2)n1 here?
Answer: > 125 µg/mL

Question: What about the MIC [2] of the same compound?
Answer: > 125 µg/mL

Question: What does the source list for O=C(Cn1nnc(/C=C/c2ccccc2)n1)N/N=C/c1ccccc1[N+](=O)[O-]?
Answer: MFC [3]: 4 µg/mL (≈ 10.6 µM); Activity [4]: 59.6%; Activity [5]: 1.98%; Activity [6]: 36.34%; MFC [1]: 4 µg/mL (≈ 10.6 µM); Activity [7]: 40.4%; Activity [8]: 48.3%; Activity [9]: 13.37%; hemolysis at 3 h [10]: 10 to 40%; MIC [11]: 0.5 µg/mL (≈ 1.32 µM); MIC [2]: 0.5 µg/mL (≈ 1.32 µM); Activity [12]: 25 - 55%

Question: What does the source list for COc1ccc(/C=N/NC(=O)Cn2nnc(/C=C/c3ccccc3)n2)cc1?
Answer: MFC [3]: 16 µg/mL (≈ 44.2 µM); Activity [4]: 47.7%; Activity [5]: 1.78%; Activity [6]: 23.6%; MFC [1]: 8 µg/mL (≈ 22.1 µM); Activity [7]: 52.3%; Activity [8]: 60.9%; Activity [9]: 13.9%; hemolysis at 3 h [10]: 10 to 40%; MIC [11]: 8 µg/mL (≈ 22.1 µM); MIC [2]: 8 µg/mL (≈ 22.1 µM); Activity [12]: 25 - 55%

Question: With O=C(Cn1nnc(/C=C/c2ccccc2)n1)N/N=C/c1ccc(Cl)cc1 as the compound, how does the MFC [1] read?
Answer: > 125 µg/mL

Question: What about the MIC [11] of the same compound?
Answer: 64 µg/mL (≈ 174 µM)

Question: And the MIC [2]?
Answer: 64 µg/mL (≈ 174 µM)

Question: Which MFC [1] does the source give for O/N=C/C=C/c1ccccc1 here?
Answer: > 125 µg/mL

Question: What about the MIC [2] of the same compound?
Answer: > 125 µg/mL

Question: Which Activity [14] does the source give for C[C@@H]1[C@H](O)[C@@H](C)/C=C/C=C/C=C/C=C/C=C/C=C/C=C/[C@H](O[C@@H]2O[C@H](C)[C@@H](O)[C@H](N)[C@@H]2O)C[C@@H]2O[C@](O)(C[C@@H](O)C[C@@H](O)[C@H](O)CC[C@@H](O)C[C@@H](O)CC(=O)O[C@H]1C)C[C@H](O)[C@H]2C(=O)O [AMPHOTERICIN B] here?
Answer: >90%

Question: For N#C/C=C/c1ccccc1 [CINNAMONITRILE], which MFC [3] is on record?
Answer: > 125 µg/mL

Question: And the MFC [1]?
Answer: > 125 µg/mL

Question: And the MIC [11]?
Answer: > 125 µg/mL

Question: What about the MIC [2] of the same compound?
Answer: > 125 µg/mL

Question: What does the source list for OC(Cn1cncn1)(Cn1cncn1)c1ccc(F)cc1F [FLUCONAZOLE]?
Answer: MIC [11]: 16 µg/mL (≈ 52.2 µM); MIC [2]: 0.25 µg/mL (≈ 0.816 µM)
